Test results as given in ChEMBL document CHEMBL1158358, “Synthesis, antimicrobial and cytotoxic activities of some 5-arylidene-4-thioxo-thiazolidine-2-ones” (Eur J Med Chem, 2009).
Converted amounts (≈) assume the structure as drawn.

Experiments:
Format in all cases: functional
Staphylococcus aureus [1] = assay: Antimicrobial activity against multidrug-resistant Staphylococcus aureus H.C. 21036 isolate after 20 hrs by twofold serial dilution technique; conditions: H.C. 21036, 20 h
Method in brief: (§1)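 Twofold serial dilution MIC in agar plates against Gram-positive strains and multidrug-resistant clinical isolates. Inoculum applied was 10⁵ CFU/plate. Plates with culture medium plus DMSO served as negative control. MIC was read after incubation at 35 °C for 20 h.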

NCI-H292 [2] = assay: Cytotoxicity against human NCI-H292 cells at 1.25 ug/mL after 72 hrs by MTT assay; conditions: NCI-H292, 72 h, read-out: GI
Method in brief: (§2)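 MTT antiproliferative assay. Cells were diluted to 10⁵ cells/mL in 96-well plates and preincubated for 24 h at 37 °C in humid 5% CO₂. Compounds or vincristine (reference) were then added. Formazan was dissolved and OD read at 540 nm, compared with medium-only control cells. Run in triplicate.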

Staphylococcus [3] = assay: Antimicrobial activity against coagulase-negative Staphylococcus H.A.M. 338 isolate after 20 hrs by twofold serial dilution technique; conditions: H.A.M. 338, 20 h
Method in brief: (§3)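 MIC was determined by twofold serial dilution. Bacteria were tested in plates at 10⁵ CFU/plate and read after 20 h. C. albicans was tested in tubes at 10³ CFU/tube and read after 48 h. All incubations were at 35 °C. Medium plus DMSO served as the negative control.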

Bacillus subtilis [4] = assay: Antimicrobial activity against Bacillus subtilis UFPEDA 16 after 20 hrs by twofold serial dilution technique; conditions: UFPEDA 16, 20 h; method in brief: as §3
Staphylococcus aureus [5] = assay: Antimicrobial activity against multidrug-resistant Staphylococcus aureus H.C. 20489 isolate after 20 hrs by twofold serial dilution technique; conditions: H.C. 20489, 20 h; method in brief: as §1
Micrococcus luteus [6] = assay: Antimicrobial activity against Micrococcus luteus UFPEDA 06 after 20 hrs by twofold serial dilution technique; conditions: UFPEDA 06, 20 h; method in brief: as §3
[7] = system: Mycolicibacterium smegmatis; assay: Antimicrobial activity against Mycobacterium smegmatis UFPEDA 71 at 300 ug/disk after 24 hrs by disk diffusion method; conditions: UFPEDA 71, 24 h, read-out: IZ
Method in brief: (§4)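 Preliminary screen by disk diffusion. Paper disks (6 mm) holding 300 µg of compound were placed on agar plates inoculated with a standardized microbial suspension. DMSO-only disks served as negative controls. A mean inhibition zone below 7 mm was scored as no sensitivity. Values are means, n = 3.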

Enterococcus faecalis [8] = assay: Antimicrobial activity against multidrug-resistant Enterococcus faecalis H.C. 21752 isolate after 20 hrs by twofold serial dilution technique; conditions: H.C. 21752, 20 h; method in brief: as §1
Pseudomonas aeruginosa = assay: Antimicrobial activity against Pseudomonas aeruginosa UFPEDA 39 at 300 ug/disk after 24 hrs by disk diffusion method; conditions: UFPEDA 39, 24 h, read-out: IZ; method in brief: as §4
NCI-H292 [9] = assay: Cytotoxicity against human NCI-H292 cells at 10 ug/mL after 72 hrs by MTT assay; conditions: NCI-H292, 72 h, read-out: GI; method in brief: as §2
Staphylococcus aureus [10] = assay: Antimicrobial activity against Staphylococcus aureus UFPEDA 01 after 20 hrs by twofold serial dilution technique; conditions: UFPEDA 01, 20 h; method in brief: as §1
HEp-2 [11] = assay: Cytotoxicity against human Hep2 cells at 5 ug/mL after 72 hrs by MTT assay; conditions: HEp-2, 72 h, read-out: GI; method in brief: as §2
Enterococcus faecalis [12] = assay: Antimicrobial activity against Enterococcus faecalis UFPEDA 138 at 300 ug/disk after 24 hrs by disk diffusion method; conditions: UFPEDA 138, 24 h, read-out: IZ; method in brief: as §4
Staphylococcus aureus [13] = assay: Antimicrobial activity against multidrug-resistant Staphylococcus aureus H.C. 20905 isolate after 20 hrs by twofold serial dilution technique; conditions: H.C. 20905, 20 h; method in brief: as §1
Staphylococcus aureus [14] = assay: Antimicrobial activity against Staphylococcus aureus UFPEDA 01 at 300 ug/disk after 24 hrs by disk diffusion method; conditions: UFPEDA 01, 24 h, read-out: IZ; method in brief: as §4
Escherichia coli = assay: Antimicrobial activity against Escherichia coli UFPEDA 224 at 300 ug/disk after 24 hrs by disk diffusion method; conditions: UFPEDA 224, 24 h, read-out: IZ; method in brief: as §4
Enterococcus faecalis [15] = assay: Antimicrobial activity against Enterococcus faecalis UFPEDA 138 after 20 hrs by twofold serial dilution technique; conditions: UFPEDA 138, 20 h; method in brief: as §3
HEp-2 [16] = assay: Cytotoxicity against human Hep2 cells at 2.5 ug/mL after 72 hrs by MTT assay; conditions: HEp-2, 72 h, read-out: GI; method in brief: as §2
Staphylococcus aureus [17] = assay: Antimicrobial activity against multidrug-resistant Staphylococcus aureus H.C. 21141 isolate after 20 hrs by twofold serial dilution technique; conditions: H.C. 21141, 20 h; method in brief: as §1
NCI-H292 [18] = assay: Cytotoxicity against human NCI-H292 cells at 2.5 ug/mL after 72 hrs by MTT assay; conditions: NCI-H292, 72 h, read-out: GI; method in brief: as §2
Candida albicans [19] = assay: Antimicrobial activity against Candida albicans UFPEDA 1007 after 48 hrs by twofold serial dilution technique; conditions: UFPEDA 1007, 48 h; method in brief: as §3
Bacillus subtilis [20] = assay: Antimicrobial activity against Bacillus subtilis UFPEDA 16 at 300 ug/disk after 24 hrs by disk diffusion method; conditions: UFPEDA 16, 24 h, read-out: IZ; method in brief: as §4
Candida albicans [21] = assay: Antimicrobial activity against Candida albicans UFPEDA 1007 at 300 ug/disk after 48 hrs by disk diffusion method; conditions: UFPEDA 1007, 48 h, read-out: IZ; method in brief: as §4
Enterococcus faecalis [22] = assay: Antimicrobial activity against multidrug-resistant Enterococcus faecalis H.C. 24962 isolate after 20 hrs by twofold serial dilution technique; conditions: H.C. 24962, 20 h; method in brief: as §1
Micrococcus luteus [23] = assay: Antimicrobial activity against Micrococcus luteus UFPEDA 06 at 300 ug/disk after 24 hrs by disk diffusion method; conditions: UFPEDA 06, 24 h, read-out: IZ; method in brief: as §4
HEp-2 [24] = assay: Cytotoxicity against human Hep2 cells at 1.25 ug/mL after 72 hrs by MTT assay; conditions: HEp-2, 72 h, read-out: GI; method in brief: as §2
Staphylococcus aureus [25] = assay: Antimicrobial activity against multidrug-resistant Staphylococcus aureus H.C. 20981 isolate after 20 hrs by twofold serial dilution technique; conditions: H.C. 20981, 20 h; method in brief: as §1
HEp-2 [26] = assay: Cytotoxicity against human Hep2 cells at 10 ug/mL after 72 hrs by MTT assay; conditions: HEp-2, 72 h, read-out: GI; method in brief: as §2
[27] = system: Mycolicibacterium smegmatis; assay: Antimicrobial activity against Mycobacterium smegmatis UFPEDA 71 after 20 hrs by twofold serial dilution technique; conditions: UFPEDA 71, 20 h; method in brief: as §3
Serratia marcescens = assay: Antimicrobial activity against Serratia marcescens UFPEDA 398 at 300 ug/disk after 24 hrs by disk diffusion method; conditions: UFPEDA 398, 24 h, read-out: IZ; method in brief: as §4
Enterococcus faecalis [28] = assay: Antimicrobial activity against multidrug-resistant Enterococcus faecalis H.C. 24708 isolate after 20 hrs by twofold serial dilution technique; conditions: H.C. 24708, 20 h; method in brief: as §1
NCI-H292 [29] = assay: Cytotoxicity against human NCI-H292 cells at 5 ug/mL after 72 hrs by MTT assay; conditions: NCI-H292, 72 h, read-out: GI; method in brief: as §2
Enterococcus faecalis [30] = assay: Antimicrobial activity against multidrug-resistant Enterococcus faecalis H.C. 21944 isolate after 20 hrs by twofold serial dilution technique; conditions: H.C. 21944, 20 h; method in brief: as §1
Staphylococcus aureus [31] = assay: Antimicrobial activity against multidrug-resistant Staphylococcus aureus H.C. 20794 isolate after 20 hrs by twofold serial dilution technique; conditions: H.C. 20794, 20 h; method in brief: as §1
Staphylococcus [32] = assay: Antimicrobial activity against coagulase-negative Staphylococcus H.A.M. 278 isolate after 20 hrs by twofold serial dilution technique; conditions: H.A.M. 278, 20 h; method in brief: as §3

Work on `O=C1NC(=S)/C(=C/c2ccc(Cl)c(Cl)c2)S1` yielded an MIC (Staphylococcus aureus [1]) of 4 µg/mL (≈ 13.8 µM), an inhibition of growth at 1.25 µg/mL (NCI-H292 [2]) of 9.18% and an MIC (Staphylococcus [3]) of 2 µg/mL (≈ 6.89 µM). It also gave an MIC (Bacillus subtilis [4]) of 4 µg/mL (≈ 13.8 µM), an MIC (Staphylococcus aureus [5]) of 2 µg/mL (≈ 6.89 µM) and an MIC (Micrococcus luteus [6]) of 4 µg/mL (≈ 13.8 µM). For the same molecule, the zone of inhibition at 300 µg/disc [7] was 20 mm, the MIC (Enterococcus faecalis [8]) was 8 µg/mL (≈ 27.6 µM) and the zone of inhibition at 300 µg/disc (Pseudomonas aeruginosa) was < 7 mm. The inhibition of growth at 10 µg/mL (NCI-H292 [9]) was 43.3%, the MIC (Staphylococcus aureus [10]) was 4 µg/mL (≈ 13.8 µM) and the inhibition of growth at 5 µg/mL (HEp-2 [11]) was 11%. It also gave a zone of inhibition at 300 µg/disc (Enterococcus faecalis [12]) of 20 mm, an MIC (Staphylococcus aureus [13]) of 4 µg/mL (≈ 13.8 µM) and a zone of inhibition at 300 µg/disc (Staphylococcus aureus [14]) of 25 mm. For the same molecule, the zone of inhibition at 300 µg/disc (Escherichia coli) was < 7 mm, the MIC (Enterococcus faecalis [15]) was 8 µg/mL (≈ 27.6 µM) and the inhibition of growth at 2.5 µg/mL (HEp-2 [16]) was 5.03%. For the same molecule, the MIC (Staphylococcus aureus [17]) was 2 µg/mL (≈ 6.89 µM), the inhibition of growth at 2.5 µg/mL (NCI-H292 [18]) was 19.4% and the MIC (Candida albicans [19]) was 32 µg/mL (≈ 110 µM). For the same molecule, the zone of inhibition at 300 µg/disc (Bacillus subtilis [20]) was 27 mm, the zone of inhibition at 300 µg/disc (Candida albicans [21]) was 14 mm and the MIC (Enterococcus faecalis [22]) was 16 µg/mL (≈ 55.1 µM). For the same molecule, the zone of inhibition at 300 µg/disc (Micrococcus luteus [23]) was 27 mm, the inhibition of growth at 1.25 µg/mL (HEp-2 [24]) was -5.45% and the MIC (Staphylococcus aureus [25]) was 2 µg/mL (≈ 6.89 µM). For the same molecule, the inhibition of growth at 10 µg/mL (HEp-2 [26]) was 16.4%, the MIC [27] was 32 µg/mL (≈ 110 µM) and the zone of inhibition at 300 µg/disc (Serratia marcescens) was < 7 mm. It also gave an MIC (Enterococcus faecalis [28]) of 16 µg/mL (≈ 55.1 µM), an inhibition of growth at 5 µg/mL (NCI-H292 [29]) of 35.8% and an MIC (Enterococcus faecalis [30]) of 4 µg/mL (≈ 13.8 µM). For the same molecule, the MIC (Staphylococcus aureus [31]) was 2 µg/mL (≈ 6.89 µM) and the MIC (Staphylococcus [32]) was 4 µg/mL (≈ 13.8 µM).
In the case of `O=C1NC(=S)/C(=C/c2cccc(Cl)c2)S1`, the MIC (Staphylococcus aureus [1]) is reported as 2 µg/mL (≈ 7.82 µM), the inhibition of growth at 1.25 µg/mL (NCI-H292 [2]) is reported as 3.35% and the MIC (Staphylococcus [3]) is reported as 2 µg/mL (≈ 7.82 µM). It also gave an MIC (Bacillus subtilis [4]) of 8 µg/mL (≈ 31.3 µM), an MIC (Staphylococcus aureus [5]) of 2 µg/mL (≈ 7.82 µM) and an MIC (Micrococcus luteus [6]) of 8 µg/mL (≈ 31.3 µM). For the same molecule, the zone of inhibition at 300 µg/disc [7] was 24 mm, the MIC (Enterococcus faecalis [8]) was 4 µg/mL (≈ 15.6 µM) and the zone of inhibition at 300 µg/disc (Pseudomonas aeruginosa) was < 7 mm. It also gave an inhibition of growth at 10 µg/mL (NCI-H292 [9]) of 30.9%, an MIC (Staphylococcus aureus [10]) of 2 µg/mL (≈ 7.82 µM) and an inhibition of growth at 5 µg/mL (HEp-2 [11]) of 17.6%. It also gave a zone of inhibition at 300 µg/disc (Enterococcus faecalis [12]) of 22 mm, an MIC (Staphylococcus aureus [13]) of 2 µg/mL (≈ 7.82 µM) and a zone of inhibition at 300 µg/disc (Staphylococcus aureus [14]) of 31 mm. The zone of inhibition at 300 µg/disc (Escherichia coli) was < 7 mm, the MIC (Enterococcus faecalis [15]) was 8 µg/mL (≈ 31.3 µM) and the inhibition of growth at 2.5 µg/mL (HEp-2 [16]) was 5.44%. It also gave an MIC (Staphylococcus aureus [17]) of 8 µg/mL (≈ 31.3 µM), an inhibition of growth at 2.5 µg/mL (NCI-H292 [18]) of 11.2% and an MIC (Candida albicans [19]) of 32 µg/mL (≈ 125 µM). For the same molecule, the zone of inhibition at 300 µg/disc (Bacillus subtilis [20]) was 25 mm, the zone of inhibition at 300 µg/disc (Candida albicans [21]) was 13 mm and the MIC (Enterococcus faecalis [22]) was 4 µg/mL (≈ 15.6 µM). The zone of inhibition at 300 µg/disc (Micrococcus luteus [23]) was 29 mm, the inhibition of growth at 1.25 µg/mL (HEp-2 [24]) was -0.36% and the MIC (Staphylococcus aureus [25]) was 2 µg/mL (≈ 7.82 µM). The inhibition of growth at 10 µg/mL (HEp-2 [26]) was 18.8%, the MIC [27] was 16 µg/mL (≈ 62.6 µM) and the zone of inhibition at 300 µg/disc (Serratia marcescens) was < 7 mm. For the same molecule, the MIC (Enterococcus faecalis [28]) was 4 µg/mL (≈ 15.6 µM), the inhibition of growth at 5 µg/mL (NCI-H292 [29]) was 21.6% and the MIC (Enterococcus faecalis [30]) was 4 µg/mL (≈ 15.6 µM). It also gave an MIC (Staphylococcus aureus [31]) of 2 µg/mL (≈ 7.82 µM) and an MIC (Staphylococcus [32]) of 16 µg/mL (≈ 62.6 µM).
